Laboratory results from ChEMBL document CHEMBL1130096, “2-Cyclopropylindoloquinones and their analogues as bioreductively activated antitumor agents: structure-activity in vitro and efficacy in vivo” (J Med Chem, 1997).

Experiments:
Mus musculus [1] = assay: compound was evaluated in vivo in mice bearing [KHT] tumor cells for the relative surviving fraction of cells at 20 mg kg-1 drug dose.; format: functional
How it was run: (§1)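 Mice bearing RIF-1 or KHT murine sarcomas. Maximum tolerated dose (MTD) established for each drug. Drug given alone at MTD, or at 20 or 50 mg kg-1 combined with a single X-ray dose: 15 Gy for RIF-1, 10 Gy for KHT. Radiation dose chosen to kill most oxic tumor cells. Read-out was tumor cell surviving fraction relative to untreated control, reported as mean.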

Mus musculus [2] = assay: compound was evaluated in vivo in mice bearing [KHT] tumor cells for the relative surviving fraction of cells at 50 mg kg-1 drug dose.; format: functional; how it was run: as §1
V79 [3] = assay: In vitro concentration required to kill 50% of the aerobic cells; format: functional, Cricetulus griseus
V79 [4] = assay: In vitro concentration required to kill hypoxic cells V79-379A cells; format: functional, Cricetulus griseus
Mus musculus [5] = assay: compound was evaluated in vivo in mice bearing [RIF-1] tumor cells 90 mg kg-1 drug dose. MTD is the […].; format: functional
Mus musculus [6] = assay: compound was evaluated in vivo in mice bearing [KHT] tumor cells at 20 mg kg-1 drug dose. MTD is the […].; format: functional
Mus musculus [7] = assay: compound was evaluated in vivo in mice bearing [RIF-1] tumor cells for the relative surviving fraction of cells at 90 mg kg-1 drug dose.; format: functional; how it was run: as §1
[8] = Hypoxic cytotoxic ratios of the concentration required to kill 50% of the aerobic cells and concentration required to kill hypoxic cells; format: cell-based, Cricetulus griseus; conditions: chinese hamster, V79 cells; read-out: HCR
Mus musculus [9] = assay: compound was evaluated in vivo in mice bearing [KHT] tumor cells for the relative surviving fraction of cells at 90 mg kg-1 drug dose.; format: functional; how it was run: as §1
Mus musculus [10] = assay: compound was evaluated in vivo in mice bearing [RIF-1] tumor cells at 50 mg kg-1 drug dose. MTD is the […].; format: functional
Mus musculus [11] = assay: compound was evaluated in vivo in mice bearing [RIF-1] tumor cells for the relative surviving fraction of cells at 20 mg kg-1 drug dose.; format: functional; how it was run: as §1
Mus musculus [12] = assay: compound was evaluated in vivo in mice bearing [KHT] tumor cells at 50 mg kg-1 drug dose. MTD is the […].; format: functional
Mus musculus [13] = assay: compound was evaluated in vivo in mice bearing [RIF-1] tumor cells for the relative surviving fraction of cells at 50 mg kg-1 drug dose.; format: functional; how it was run: as §1
Mus musculus [14] = assay: compound was evaluated in vivo in mice bearing [KHT] tumor cells at 90 mg kg-1 drug dose. MTD is the […].; format: functional
Mus musculus [15] = assay: compound was evaluated in vivo in mice bearing [RIF-1] tumor cells at 20 mg kg-1 drug dose. MTD is the […].; format: functional
Mus musculus [16] = assay: compound was were evaluated in vivo in mice bearing [KHT] murine sarcoma tumor cells at 100 mg kg-1 drug dose. MTD is the […].; format: functional
Mus musculus [17] = assay: compound was evaluated in vivo mice bearing [RIF-1] murine sarcoma tumor cells at 100 mgkg-1 drug dose. MTD is the […].; format: functional
Mus musculus [18] = assay: compound was evaluated in vivo in mice bearing [RIF-1] murine sarcoma tumor cells at 100 mgkg-1 drug dose. MTD is the […].; format: functional
Mus musculus [19] = assay: compound was evaluated in vivo in mice bearing [KHT] murine sarcoma tumor cells at 100 mg kg-1 drug dose. MTD is the […].; format: functional
V79 [20] = assay: In vitro concentration required to kill hypoxic cells V79-379A cells was determined for all the compounds using the MTT(3-(4,5-dimethylthiazol-2-y1)-2,5-diphenyl-2H-tetrazolium bromide) assay; format: functional, Cricetulus griseus
V79 [21] = assay: In vitro concentration required to kill 50% of the aerobic cells under the conditions of the assay; format: functional, Cricetulus griseus
[22] = hypoxic cytotoxic ratios (HCR) of the concentration required to kill 50% of the aerobic cells and concentration required to kill hypoxic cells; conditions: read-out: HCR

Compound | C50 (V79 [3]) [µM] | C50 (V79 [4]) [µM] | selectivity ratio [8] | other results
Cc1c(CO)c2c(n1C)C(=O)C=C(N1CC1C)C2=O (stereo not drawn) | 94 | 0.5 | 188 | Mean relative surviving fraction (Mus musculus [1]): 0.008; Mean relative surviving fraction (Mus musculus [2]): 0.005; MTD (Mus musculus [5]): 90 mg/kg; MTD (Mus musculus [6]): 90 mg/kg; Mean relative surviving fraction (Mus musculus [7]): 0.02; Mean relative surviving fraction (Mus musculus [9]): 0.15; MTD (Mus musculus [10]): 90 mg/kg; Mean relative surviving fraction (Mus musculus [11]): <0.0001; MTD (Mus musculus [12]): 90 mg/kg; Mean relative surviving fraction (Mus musculus [13]): <0.0001; MTD (Mus musculus [14]): 90 mg/kg; MTD (Mus musculus [15]): 90 mg/kg
COC1=CC(=O)c2c(c(COC(N)=O)cn2C)C1=O | 3.1 | 0.037 | 83.8 | –
COC(=O)c1c2c(n(C)c1C(C)C)C(=O)C=C(OC)C2=O | 150 | 150 | 1 | –
Cn1c2c(c(CO)c1C1CC1)C(=O)C(N1CC1)=CC2=O | 0.603 | 0.0058 | 104 | MTD (Mus musculus [16]): 100 mg/kg; MTD (Mus musculus [17]): 100 mg/kg; MTD (Mus musculus [18]): 100 mg/kg; MTD (Mus musculus [19]): 100 mg/kg
COC1=CC(=O)c2c(c(COC(N)=O)c(C3CC3)n2C)C1=O | 29 | 0.44 | 65.9 | –
Cn1c2c(c(CO)c1C1CCCCC1)C(=O)C(N1CC1)=CC2=O | 34.5 | 0.93 | 37 | –
Cc1c(CO)c2c(n1C)C(=O)C=C(N1CC1)C2=O | 0.149 | 0.0116 | 12.8 | –
CC1CN1C1=CC(=O)c2c(c(COC(N)=O)c(C3CC3)n2C)C1=O (stereo not drawn) | 12.5 | 0.459 | 27.2 | –
CC(C)c1c(COC(N)=O)c2c(n1C)C(=O)C=C(N1CC1C)C2=O (stereo not drawn) | 20.6 | 0.87 | 23.7 | –
O=C1C(N2CC2)=CC(=O)c2c1c(CO)c1n2CC2CC12 (stereo not drawn) | 0.965 | 0.073 | 13.2 | –
COC1=CC(=O)c2c(c(CO)cn2C)C1=O | 220 | 240 | 0.92 | –
COC1=CC(=O)c2c(c(CO)c(C3CC3)n2C)C1=O | 540 | 820 | 0.65 | –
Cc1c(CO)c2c(n1C)C(=O)C=C(N1C(C)C1C)C2=O (stereo not drawn) | 202 | 14.2 | 14.2 | –
Cn1cc(CO)c2c1C(=O)C=C(N1CC1)C2=O | 0.153 | 0.0086 | 15.4 | –
NC(=O)OCc1c2c(n3c1C1CC1C3)C(=O)C=C(N1CC1)C2=O (stereo not drawn) | 0.003 | 0.003 | – | –
Cn1cc(COC(N)=O)c2c1C(=O)C=C(N1CC1)C2=O | 0.00019 | 0.00013 | 1.46 | –
Cn1c2c(c(COC(N)=O)c1C1CC1)C(=O)C(N1CC1)=CC2=O | 3.33 | 0.074 | 45 | –

Compound | C50 (V79 [3]) [µM] | C50 (V79 [4]) [µM] | selectivity ratio [8] | other results
COC(=O)c1c2c(n(C)c1C1CC1)C(=O)C=C(N1CC1)C2=O | 1.72 | 0.93 | 1.8 | –
CC(C)c1c(CO)c2c(n1C)C(=O)C=C(N1CC1)C2=O | 25.7 | 0.79 | 32.5 | –
COC1=CC(=O)c2c(c(C)c(C(C)C)n2C)C1=O | 1.236 | 0.657 | 1.88 | –
COC1=CC(=O)c2c(c(CO)c(C3CCCCC3)n2C)C1=O | 122.4 | 20.5 | 6 | –
COC(=O)c1c2c(n(C)c1C1CC1)C(=O)C=C(OC)C2=O | 103.5 | 59.8 | 1.7 | –
Cc1c2c(n(C)c1C(C)C)C(=O)C=C(N1CC1)C2=O | – | – | – | C50 (V79 [20]): 0.188 µM; C50 (V79 [21]): 0.333 µM; selectivity ratio [22]: 1.77
CC(C)c1c(CO)c2c(n1C)C(=O)C=C(N1CC1C)C2=O (stereo not drawn) | 127.8 | 13.9 | 9.2 | –
Cc1c(CO)c2c(n1C)C(=O)C=C(NCC(C)(C)O)C2=O | 1260 | 500 | 2.5 | –
COC1=CC(=O)c2c(c(COC(N)=O)c(C(C)C)n2C)C1=O | 20.9 | 0.117 | 179 | –
CC(C)c1c(COC(N)=O)c2c(n1C)C(=O)C=C(N1CC1)C2=O | 47.5 | 5.46 | 8.7 | –
COC1=CC(=O)c2c(c(CO)c(C(C)C)n2C)C1=O | 800 | 200 | 4 | –
COC1=CC(=O)c2c(c(CO)c3n2CC2CC32)C1=O (stereo not drawn) | 108.4 | 60.6 | 1.8 | –
CC1CN1C1=CC(=O)c2c(c(CO)c(C3CC3)n2C)C1=O (stereo not drawn) | 130 | 5.6 | 23.4 | –
COC1=CC(=O)c2c(c(CO)c(C)n2C)C1=O | 1077 | 284.8 | 3.78 | –
Cn1c(/C=C/CO)c(CO)c2c1C(=O)C=C(N1CC1)C2=O [APAZIQUONE] | 0.19 | 0.0038 | 50.3 | –
CO[C@@]12[C@H](COC(N)=O)C3=C(C(=O)C(C)=C(N)C3=O)N1C[C@@H]1N[C@@H]12 [MITOMYCIN] | 0.8 | 0.4 | – | –
